# Shown are actives, neighbours in structure and some others; about 1.7% of the full set was active somewhere.
# Arr AP2 block = inhibitors of beta-arrestin/AP2 binding, primary screen, biochemical, GPCR trafficking, flow cytometry; beta-arrestin 1 C-terminal peptide binding to AP2 beta2-adaptin appendage (human); FITC-arrestin peptide / GST-AP2 beads; AP2 beta2 appendage carries R879A mutation; inhibition, % at 10 µM; 0.31% of 340,000 active; AID 504490, 2011;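 active = inhibition above a set limit, near 3 SD of compounds lacking own fluorescence, cut at about 54% in these data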;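 note: plate controls were DMSO wells for no effect and 5 µM unlabelled arrestin peptide for full effect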
#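 System: GST-AP2 R879A glutathione beads | Also added: FITC-arrestin peptide, 50 nM | Times: 12 min plus 1 h, RT | Signal: Bead flow cytometry, FITC channel | Buffer or medium: PBS with 0.05% Tween 20 and 0.1% BSA | Read-out basis: Percent drop in bead-associated FITC signal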
# Neddylation inh = inhibitors of cullin neddylation, primary screen, biochemical, TR-FRET, uHTS, NAE and Ubc12; AID 651699, 2012; 0.58% of 360,000 active; NEDD8-conjugating enzyme Ubc12 (Homo sapiens) + NEDD8-activating enzyme E1 regulatory …; inhibition, % at 25 µM; in the data active = inhibition above about 36%
# Efflux pump mplx = inhibitors of Candida efflux pumps in yeast, primary screen, S. cerevisiae, Nile Red, multiplex | 0.44% of 330,000 active | AID 485275, 2010 | inhibition, % at 10 µM | S. cerevisiae Candida pump triplex;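 active = plate passing quality check with inhibition over a set limit, or well fluorescence over plate mean plus 4 SD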;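 note: Nile Red retained in pooled yeast measured as flow cytometry median fluorescence; 0% = buffer negative control and 100% = Enniatin B positive control; higher means more Nile Red kept so more efflux inhibition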
# Pemphigus Ab inh = inhibitors of pemphigus antibody binding to DSG3, primary screen, biochemical, bead-based, flow cytometry, scFv-GFP; Desmoglein-3 (Homo sapiens), P32926; binding (percent of control), % at 10 µM; DSG3-coupled beads, scFv-anti-DSG3-GFP binding; stronger effect = lower value; 0.48% of 310,000 active; AID 588358, 2011;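 active = binding more than 3 SD below its plate's average and above zero; inconclusive = below that plate limit but binding exactly zero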;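 note: hits lower antibody fragment binding to DSG3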
# Target sequence (P32926 whole entry, looked up, the tested form may be a part): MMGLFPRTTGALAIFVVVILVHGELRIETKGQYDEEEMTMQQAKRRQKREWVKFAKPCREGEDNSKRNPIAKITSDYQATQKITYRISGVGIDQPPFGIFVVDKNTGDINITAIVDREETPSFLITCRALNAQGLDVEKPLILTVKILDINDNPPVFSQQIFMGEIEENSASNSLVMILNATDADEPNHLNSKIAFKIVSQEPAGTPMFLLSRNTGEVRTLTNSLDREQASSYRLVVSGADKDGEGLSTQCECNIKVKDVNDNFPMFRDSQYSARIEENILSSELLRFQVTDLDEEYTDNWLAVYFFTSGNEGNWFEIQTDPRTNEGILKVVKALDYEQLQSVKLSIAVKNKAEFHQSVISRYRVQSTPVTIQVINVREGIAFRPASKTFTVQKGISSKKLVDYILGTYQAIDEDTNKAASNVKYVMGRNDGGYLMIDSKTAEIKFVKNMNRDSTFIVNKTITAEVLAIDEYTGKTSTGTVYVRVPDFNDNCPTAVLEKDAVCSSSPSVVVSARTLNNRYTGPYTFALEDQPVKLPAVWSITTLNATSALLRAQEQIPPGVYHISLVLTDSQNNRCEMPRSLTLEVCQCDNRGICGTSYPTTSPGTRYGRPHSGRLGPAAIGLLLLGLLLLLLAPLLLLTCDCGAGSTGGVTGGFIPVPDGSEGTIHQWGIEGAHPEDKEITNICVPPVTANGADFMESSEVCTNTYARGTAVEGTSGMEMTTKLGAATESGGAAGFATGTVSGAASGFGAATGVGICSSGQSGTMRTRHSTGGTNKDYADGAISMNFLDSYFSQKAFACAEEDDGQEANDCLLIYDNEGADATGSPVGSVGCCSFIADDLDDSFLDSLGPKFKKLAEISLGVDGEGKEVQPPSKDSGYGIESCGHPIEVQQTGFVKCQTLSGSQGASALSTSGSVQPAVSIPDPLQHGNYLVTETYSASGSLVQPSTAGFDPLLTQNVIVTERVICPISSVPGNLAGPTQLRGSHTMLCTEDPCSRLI
# An asterisk follows results filed as active; i = inactive; ? = inconclusive; . = no result shown.
SMILES,Arr AP2 block,Neddylation inh,Efflux pump mplx,Pemphigus Ab inh
Cc1ccc(S(=O)(=O)N(C)CC(=O)NNC(=O)CCC(=O)c2ccc(F)cc2)cc1,19,0,0,126
CCNC(=O)C1CC(=O)N(CCCc2ccccc2)C(=Nc2ccccc2)S1 (centres undefined),-4,-3,0,.
CC(C)NC(=O)Nc1cccc2c1O[C@H](CN(C)S(=O)(=O)c1ccccc1)[C@@H](C)CN([C@H](C)CO)C2=O,2,-17,0,96
COc1ccc(OC)c(/C=C/C(=O)OCC(=O)NCc2ccco2)c1,-5,41*,0,106
Cc1cc(C)nc(SCc2ccc(C(=O)N/N=C/c3ccc(C(=O)O)cc3)cc2)n1,7,-18,0,27*
Nc1cc(C(=O)O)ccc1Nc1ccccc1,15,48*,0,.
O=C1Nc2ccc(Br)cc2/C1=N\N=C\C1=C(N2CCOCC2)C(=C/c2ccccc2)/CC1,-4,-28,.,86*
CSc1ccccc1OCc1cc(C(=O)NCCC2=CCCCC2)no1,1,-16,0,25*
CCOC(=O)n1cc(-c2cnc(CNC(=O)C(C)(c3ccccc3)c3ccccc3)o2)c2ccccc21,.,.,0,.
COc1cc(/C=C(\CCC(=O)O)c2nc3ccccc3s2)ccc1OCC(=O)Nc1c(Cl)cccc1Cl,-6,44*,0,86
O=C(O)c1cccc(-n2sc3ccccc3c2=O)c1,8,-17,0,61*
CCCNC(=O)c1cc2nc(-c3ccccc3)cc(C(F)(F)F)n2n1,6,45*,0,102
CS(=O)(=O)c1cnc(-c2ccccc2)nc1Sc1ccc(F)cc1,-7,-21,0,64*
COc1ccc(NC2CCCN(C(=O)CN3C(=O)c4ccccc4C3=O)C2)cc1OC (centres undefined),44,-12,0,103
Nc1c(C(=O)NC2CC2)c2nc3ccccc3nc2n1-c1ccc2c(c1)OCO2,-2,50*,0,.
O=C(NCc1ccc(Cl)cc1)C(=O)Nc1nccs1,31,26,0,76*
Fc1ccc(C(c2nnnn2C2CCCC2)N(Cc2ccco2)CC2CCCO2)cc1 (centres undefined),46,-1,0,84
COc1cc(/C=N/NC(=O)c2sc3nc(C)cc(C)c3c2N)ccc1O,-6,42*,0,99
Cc1cccc(NC(=O)CCNC(=O)c2ccc(Br)cc2)c1,17,-2,0,105
CCOC(=O)c1c(-c2ccc(F)cc2)csc1NC(=O)c1c(-c2ccccc2)noc1C,-4,-272,0,98
Oc1ccccc1C=NNC(=S)Nc1ccc(F)cc1,19,45*,.,96
c1ccc(-c2nc3ccccn3c2-c2ccccc2)cc1,28,40*,0,.
Cc1ccc(NC(=O)C(=O)NCCCN2CCCC2=O)c(C)c1,20,3,0,94
Cc1ccc(OCC(=O)Nc2nnc(S(=O)(=O)N3CCC(C)CC3)s2)cc1,7,1,0,74*
CCN(CC(=O)Nc1ccc(NC(C)=O)cc1)C(=O)/C=C/c1cn(-c2ccccc2)nc1-c1cccs1,-14,50*,0,100
SMILES,Arr AP2 block,Neddylation inh,Efflux pump mplx,Pemphigus Ab inh
O=S(=O)(NCc1ccccc1)c1ccc(S(=O)(=O)N(Cc2cccs2)CC2CCCO2)cc1 (centres undefined),8,1,0,90*
Cc1ccc(C(=O)NCC(=O)Nc2ccc3c(c2)CCC3)cc1C,5,3,.,106
c1nc(NCc2ccc3c(c2)OCO3)c2cc(-c3ccc4c(c3)OCCO4)ccc2n1,-7,34,0,102
CC(=O)c1cccc(NC(=O)C2CCCN2S(=O)(=O)c2ccccc2C(F)(F)F)c1 (centres undefined),.,-3,.,69*
Cn1cccc1Cc1nnc(SCC(=O)NCCc2ccccc2)n1C,2,-3,0,82
Clc1ccccc1-c1nnc(-c2ccc3c(c2)OCO3)o1,5,.,0,79*
COC(=O)COc1cccc2c(=O)n(CC(=O)Nc3ccc4c(c3)OCCO4)ccc12,3,12,1,51*
O=C(Cc1nnc(NC(=O)Nc2ccc(F)cc2)s1)NCc1ccccc1,3,1,0,108
COc1ccc(NC(=O)N(C)C[C@H]2Oc3ccc(NS(=O)(=O)c4cccs4)cc3C(=O)N([C@@H](C)CO)C[C@@H]2C)cc1,10,-16,0,97
Cc1ccc(N(CC(=O)NCc2ccco2)C(=O)CCC(=O)Nc2nccs2)cc1,7,-10,0,102
CCC(=O)N1N=C(c2cccs2)CC1c1ccc(C)cc1 (centres undefined),14,52*,0,105
COc1ccc(-c2ccnc3[nH]n(-c4ccccc4)c(=O)c23)cc1,3,-6,0,87*
OCC1OC(n2ccc3c(SCc4ccccc4)ncnc32)C(O)C1O (centres undefined),-4,-1,.,94
COc1ccc(C(=O)Nc2ccc(Oc3ncnc4sc(-c5ccccc5)cc34)cc2)cc1OC,8,-100,0,-207*
CCOc1ccc(N(C)S(=O)(=O)c2ccc(C)c(C(=O)NCc3cccs3)c2)cc1,43,-16,0,105
Cc1ccc(-n2c(-c3ccncc3)nnc2-c2cccs2)cc1,-1,36,0,-8.5*
C/C(=N\Nc1nc(N)cc(Cl)n1)c1ccc(Cl)c(Cl)c1,5,7,0,98
CCOC(=O)C1=C(COC(=O)/C=C/c2ccc(SC)cc2)NC(=O)NC1C (centres undefined),33,51*,0,103
CC(C)CCn1c2ccccc2c2cc(CC(N)=O)ccc21,7,-29,0,113
COc1ccccc1-c1cnc(C(O)c2ccc(C)cc2C)[nH]1 (centres undefined),.,8,.,.
CCOn1c(=O)c[n+]([O-])c2ccccc21,50,49*,0,117
CC(C(=O)NCC1CCCO1)N(C(=O)c1snc(C(N)=O)c1N)c1cccc(F)c1 (centres undefined),-4,52*,0,96
COc1ccc(C)cc1N(C(=O)c1snc(C(N)=O)c1N)C(C(=O)NC1CCCC1)c1ccc(F)cc1 (centres undefined),27,43*,0,102
c1ccc2[nH]c(SCc3cn4cccnc4n3)nc2c1,-6,13,0,102
CN(CCOc1ccc(Cl)cc1)C(=O)c1cc(-c2ccco2)nc2ccccc12,-9,62*,0,102
SMILES,Arr AP2 block,Neddylation inh,Efflux pump mplx,Pemphigus Ab inh
Cn1c(=O)c2ccccc2n2c(CCl)nnc12,-13,22,0,27*
COC(=O)CNc1nc(Cl)nc(Nc2ccc(Cl)cc2)n1,30,16,0,76*
CCOC(=O)C1CCCN(c2c(Nc3cc(C)cc(C)c3)c(=O)c2=O)C1 (centres undefined),-3,-11,0,101
CCC1=NN2C(=N)/C(=C\c3ccc(OCc4cc(=O)n5nc(CC)sc5n4)c(OC)c3)C(=O)N=C2S1,-4,-2,.,62*
COc1ccc(-n2cc(CNCc3cnc4ccccn34)c(-c3cccc(F)c3)n2)cc1,-2,42*,0,109
CC(=O)c1cc(C(=O)NC2CCCc3c2cnn3-c2cc(C)cc(C)c2)[nH]n1 (centres undefined),40,-2,0,124
CCOC(=O)c1nn(-c2ccccc2)c(=O)c2c(NC(C)=O)scc12,-9,12,0,62*
